Measurements published in ChEMBL document CHEMBL5678818, “Discovery of potent SOS1 inhibitors that block RAS activation via disruption of the RAS-SOS1 interaction” (Proc Natl Acad Sci U S A, 2019).
Where “and” joins values, the source holds several entries; their conditions need not be identical. Identical values can stand only once.

Assays:
[1] = target: T1, Atypical kinase COQ8B, mitochondrial (Homo sapiens) (UniProt Q96D53); experiment: Inhibition of ADCK4 (unknown origin) assessed as residual activity at 1000 nM by KINOMEscan analysis relative to control
T1 sequence (whole entry): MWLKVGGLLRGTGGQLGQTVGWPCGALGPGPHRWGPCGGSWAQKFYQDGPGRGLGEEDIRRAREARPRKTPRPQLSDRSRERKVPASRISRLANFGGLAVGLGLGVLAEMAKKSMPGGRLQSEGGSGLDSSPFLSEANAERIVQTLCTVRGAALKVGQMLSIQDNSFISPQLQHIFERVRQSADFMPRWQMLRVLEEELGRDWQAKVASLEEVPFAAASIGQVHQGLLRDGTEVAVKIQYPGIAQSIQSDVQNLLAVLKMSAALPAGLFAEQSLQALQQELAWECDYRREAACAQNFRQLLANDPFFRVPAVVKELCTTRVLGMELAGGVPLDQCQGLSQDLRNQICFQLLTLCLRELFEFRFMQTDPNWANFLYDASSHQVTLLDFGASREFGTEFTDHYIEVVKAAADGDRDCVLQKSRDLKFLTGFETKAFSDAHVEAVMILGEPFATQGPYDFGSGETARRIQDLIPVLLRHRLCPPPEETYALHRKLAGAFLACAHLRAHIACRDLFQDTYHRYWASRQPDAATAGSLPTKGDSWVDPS

[2] = target: T2, Mitogen-activated protein kinase kinase kinase 2 (Homo sapiens) (UniProt Q9Y2U5); experiment: Inhibition of MAP3K2 (unknown origin) assessed as residual activity at 1000 nM by KINOMEscan analysis relative to control
T2 sequence (whole entry): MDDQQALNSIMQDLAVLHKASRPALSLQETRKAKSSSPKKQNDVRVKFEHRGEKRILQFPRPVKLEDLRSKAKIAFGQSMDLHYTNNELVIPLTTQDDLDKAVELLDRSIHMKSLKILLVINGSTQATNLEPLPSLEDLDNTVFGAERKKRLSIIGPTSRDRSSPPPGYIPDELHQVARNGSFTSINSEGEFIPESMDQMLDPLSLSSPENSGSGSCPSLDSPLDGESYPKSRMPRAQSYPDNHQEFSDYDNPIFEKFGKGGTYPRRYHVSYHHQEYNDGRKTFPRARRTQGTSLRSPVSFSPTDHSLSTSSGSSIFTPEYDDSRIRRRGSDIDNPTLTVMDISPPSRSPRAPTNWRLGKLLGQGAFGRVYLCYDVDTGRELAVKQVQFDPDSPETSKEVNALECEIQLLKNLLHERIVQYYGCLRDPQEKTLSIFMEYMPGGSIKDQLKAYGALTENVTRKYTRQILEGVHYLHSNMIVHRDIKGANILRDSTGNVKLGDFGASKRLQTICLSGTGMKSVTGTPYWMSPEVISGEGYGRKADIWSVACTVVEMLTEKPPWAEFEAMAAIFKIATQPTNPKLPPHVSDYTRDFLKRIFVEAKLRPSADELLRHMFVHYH

[3] = target: Dual specificity protein kinase CLK4 (Homo sapiens) (UniProt Q9HAZ1); experiment: Inhibition of CLK4 (unknown origin) assessed as residual activity at 1000 nM by KINOMEscan analysis relative to control
[4] = target: Epidermal growth factor receptor (Homo sapiens, UniProt P00533); experiment: Inhibition of EGFR (unknown origin) assessed as residual activity at 1000 nM by KINOMEscan analysis relative to control
[5] = target: Platelet-derived growth factor receptor beta (Homo sapiens) (UniProt P09619); experiment: Inhibition of PDGFRB (unknown origin) assessed as residual activity at 1000 nM by KINOMEscan analysis relative to control
[6] = target: Serine/threonine-protein kinase PAK 1 (Homo sapiens) (UniProt Q13153); experiment: Inhibition of PAK1 (unknown origin) assessed as residual activity at 1000 nM by KINOMEscan analysis relative to control
[7] = target: T3, Son of sevenless homolog 1 (Homo sapiens) (UniProt Q07889); experiment: Binding affinity to N-terminal His10-tagged wild-type recombinant human SOS1 catalytic domain (564 to 1049 residues) expressed in Escherichia coli assessed as change in enthalpy by ITC analysis
T3 sequence (whole entry): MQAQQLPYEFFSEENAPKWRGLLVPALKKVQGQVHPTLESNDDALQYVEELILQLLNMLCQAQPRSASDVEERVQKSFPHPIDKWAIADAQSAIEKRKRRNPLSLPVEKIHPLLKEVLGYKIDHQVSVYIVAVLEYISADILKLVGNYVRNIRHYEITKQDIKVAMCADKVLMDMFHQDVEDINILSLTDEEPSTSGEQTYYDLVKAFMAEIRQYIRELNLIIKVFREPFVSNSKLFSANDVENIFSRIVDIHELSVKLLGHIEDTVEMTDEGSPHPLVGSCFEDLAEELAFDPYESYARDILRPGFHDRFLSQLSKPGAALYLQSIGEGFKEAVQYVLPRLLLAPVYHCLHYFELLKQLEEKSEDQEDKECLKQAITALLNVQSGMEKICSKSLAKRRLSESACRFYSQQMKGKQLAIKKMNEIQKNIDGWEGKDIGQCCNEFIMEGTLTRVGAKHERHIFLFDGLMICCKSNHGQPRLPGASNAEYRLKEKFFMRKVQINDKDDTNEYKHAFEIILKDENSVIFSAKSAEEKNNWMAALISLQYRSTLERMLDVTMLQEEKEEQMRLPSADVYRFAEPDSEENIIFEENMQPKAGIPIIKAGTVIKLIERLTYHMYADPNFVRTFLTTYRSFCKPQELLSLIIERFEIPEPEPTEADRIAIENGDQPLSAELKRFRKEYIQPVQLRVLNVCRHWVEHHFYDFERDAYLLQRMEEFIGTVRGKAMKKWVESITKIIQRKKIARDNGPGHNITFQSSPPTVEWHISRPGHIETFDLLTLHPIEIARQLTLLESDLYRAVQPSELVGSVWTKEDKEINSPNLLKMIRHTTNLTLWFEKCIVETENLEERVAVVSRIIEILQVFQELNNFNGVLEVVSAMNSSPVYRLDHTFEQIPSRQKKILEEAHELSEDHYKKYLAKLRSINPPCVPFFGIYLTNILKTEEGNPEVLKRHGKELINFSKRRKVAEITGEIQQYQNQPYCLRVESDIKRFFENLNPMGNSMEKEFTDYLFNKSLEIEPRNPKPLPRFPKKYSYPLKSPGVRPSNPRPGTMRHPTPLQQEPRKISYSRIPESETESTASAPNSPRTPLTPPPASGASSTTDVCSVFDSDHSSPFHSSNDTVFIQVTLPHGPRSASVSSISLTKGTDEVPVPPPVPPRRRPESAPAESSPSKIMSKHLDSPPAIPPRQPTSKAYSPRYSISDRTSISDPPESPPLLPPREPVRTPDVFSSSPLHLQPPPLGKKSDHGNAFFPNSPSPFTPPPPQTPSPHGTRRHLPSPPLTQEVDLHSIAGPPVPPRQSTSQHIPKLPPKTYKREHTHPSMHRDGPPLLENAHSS
Procedure, shortened: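 SOS1cat was titrated into a solution of the test ligand. Integrated injection enthalpies were plotted against the protein-to-compound molar ratio and fitted to derive the thermodynamic binding parameters.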

Serine/threonine-protein kinase PAK 1 (Homo sapiens), sequence (Q13153 whole entry, looked up, the tested form may be a part): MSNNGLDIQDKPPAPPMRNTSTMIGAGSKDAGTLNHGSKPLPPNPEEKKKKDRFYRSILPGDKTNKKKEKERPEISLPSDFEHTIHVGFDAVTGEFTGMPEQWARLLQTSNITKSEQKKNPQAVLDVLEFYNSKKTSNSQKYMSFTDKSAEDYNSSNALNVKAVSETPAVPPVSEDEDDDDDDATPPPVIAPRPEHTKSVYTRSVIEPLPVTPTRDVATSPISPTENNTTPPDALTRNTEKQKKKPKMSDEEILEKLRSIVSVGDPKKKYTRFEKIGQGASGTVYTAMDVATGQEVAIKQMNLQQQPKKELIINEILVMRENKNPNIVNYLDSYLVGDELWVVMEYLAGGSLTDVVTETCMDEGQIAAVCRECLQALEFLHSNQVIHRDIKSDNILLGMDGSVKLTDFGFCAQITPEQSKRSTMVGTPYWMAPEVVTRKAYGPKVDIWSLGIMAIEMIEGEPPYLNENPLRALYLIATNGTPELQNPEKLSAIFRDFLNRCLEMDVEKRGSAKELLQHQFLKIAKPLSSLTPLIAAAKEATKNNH
Epidermal growth factor receptor, sequence (P00533 whole entry): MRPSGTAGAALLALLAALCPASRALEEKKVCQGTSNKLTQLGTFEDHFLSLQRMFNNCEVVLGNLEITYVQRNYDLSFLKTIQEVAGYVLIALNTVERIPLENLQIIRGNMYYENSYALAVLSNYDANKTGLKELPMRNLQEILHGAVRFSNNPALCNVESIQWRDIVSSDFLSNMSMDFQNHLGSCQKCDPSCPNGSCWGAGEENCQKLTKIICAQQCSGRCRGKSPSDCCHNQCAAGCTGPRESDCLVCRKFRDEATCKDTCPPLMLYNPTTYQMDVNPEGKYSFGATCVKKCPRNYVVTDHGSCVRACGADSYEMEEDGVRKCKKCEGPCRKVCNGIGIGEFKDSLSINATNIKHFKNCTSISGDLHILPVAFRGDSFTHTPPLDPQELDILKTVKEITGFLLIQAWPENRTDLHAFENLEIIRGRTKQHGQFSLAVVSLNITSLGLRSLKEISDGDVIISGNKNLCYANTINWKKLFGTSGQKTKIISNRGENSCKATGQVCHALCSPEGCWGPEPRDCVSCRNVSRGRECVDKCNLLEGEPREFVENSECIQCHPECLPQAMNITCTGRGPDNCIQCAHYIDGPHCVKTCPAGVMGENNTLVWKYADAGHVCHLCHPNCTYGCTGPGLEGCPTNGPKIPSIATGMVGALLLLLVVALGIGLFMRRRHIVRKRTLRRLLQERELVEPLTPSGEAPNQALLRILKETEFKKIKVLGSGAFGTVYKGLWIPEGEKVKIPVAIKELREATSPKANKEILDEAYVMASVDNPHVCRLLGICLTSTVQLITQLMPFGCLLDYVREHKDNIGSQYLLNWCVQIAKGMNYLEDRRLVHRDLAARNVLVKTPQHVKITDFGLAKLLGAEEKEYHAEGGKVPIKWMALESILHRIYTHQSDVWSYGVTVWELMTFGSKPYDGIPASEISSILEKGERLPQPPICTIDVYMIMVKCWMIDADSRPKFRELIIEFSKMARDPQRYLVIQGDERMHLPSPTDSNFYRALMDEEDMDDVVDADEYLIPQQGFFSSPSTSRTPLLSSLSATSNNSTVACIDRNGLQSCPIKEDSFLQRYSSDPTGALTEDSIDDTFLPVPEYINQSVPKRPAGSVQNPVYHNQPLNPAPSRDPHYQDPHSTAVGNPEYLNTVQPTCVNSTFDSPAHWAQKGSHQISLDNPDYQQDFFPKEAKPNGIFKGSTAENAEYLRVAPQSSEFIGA
Platelet-derived growth factor receptor beta (Homo sapiens), sequence (P09619 whole entry): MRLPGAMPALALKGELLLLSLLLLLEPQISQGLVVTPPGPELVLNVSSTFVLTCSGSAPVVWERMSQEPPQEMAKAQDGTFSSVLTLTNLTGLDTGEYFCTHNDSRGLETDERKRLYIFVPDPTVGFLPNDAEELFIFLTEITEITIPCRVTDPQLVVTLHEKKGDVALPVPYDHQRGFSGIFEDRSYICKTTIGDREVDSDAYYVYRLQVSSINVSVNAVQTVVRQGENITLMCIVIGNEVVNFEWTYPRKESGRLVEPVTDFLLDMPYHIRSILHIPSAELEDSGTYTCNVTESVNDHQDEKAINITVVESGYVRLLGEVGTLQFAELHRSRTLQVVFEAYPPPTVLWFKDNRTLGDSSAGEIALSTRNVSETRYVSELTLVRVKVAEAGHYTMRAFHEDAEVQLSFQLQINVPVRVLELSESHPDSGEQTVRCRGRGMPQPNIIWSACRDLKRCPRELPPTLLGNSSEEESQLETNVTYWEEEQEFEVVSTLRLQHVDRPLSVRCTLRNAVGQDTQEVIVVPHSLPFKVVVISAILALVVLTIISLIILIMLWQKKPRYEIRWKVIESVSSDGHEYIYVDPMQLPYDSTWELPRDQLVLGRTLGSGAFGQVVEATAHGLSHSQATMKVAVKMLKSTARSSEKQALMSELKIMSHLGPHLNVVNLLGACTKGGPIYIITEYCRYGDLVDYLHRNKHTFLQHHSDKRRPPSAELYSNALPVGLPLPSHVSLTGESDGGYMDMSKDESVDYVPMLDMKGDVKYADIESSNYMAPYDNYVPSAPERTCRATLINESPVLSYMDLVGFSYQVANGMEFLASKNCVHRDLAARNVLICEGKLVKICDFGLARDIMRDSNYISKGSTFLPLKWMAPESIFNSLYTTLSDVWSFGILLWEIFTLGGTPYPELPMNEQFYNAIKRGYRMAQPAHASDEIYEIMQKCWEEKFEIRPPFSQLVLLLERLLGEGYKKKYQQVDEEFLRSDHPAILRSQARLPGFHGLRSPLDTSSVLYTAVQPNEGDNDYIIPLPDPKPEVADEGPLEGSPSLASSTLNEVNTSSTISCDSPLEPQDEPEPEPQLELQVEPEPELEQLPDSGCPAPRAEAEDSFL
Dual specificity protein kinase CLK4 (Homo sapiens), sequence (Q9HAZ1 whole entry, looked up): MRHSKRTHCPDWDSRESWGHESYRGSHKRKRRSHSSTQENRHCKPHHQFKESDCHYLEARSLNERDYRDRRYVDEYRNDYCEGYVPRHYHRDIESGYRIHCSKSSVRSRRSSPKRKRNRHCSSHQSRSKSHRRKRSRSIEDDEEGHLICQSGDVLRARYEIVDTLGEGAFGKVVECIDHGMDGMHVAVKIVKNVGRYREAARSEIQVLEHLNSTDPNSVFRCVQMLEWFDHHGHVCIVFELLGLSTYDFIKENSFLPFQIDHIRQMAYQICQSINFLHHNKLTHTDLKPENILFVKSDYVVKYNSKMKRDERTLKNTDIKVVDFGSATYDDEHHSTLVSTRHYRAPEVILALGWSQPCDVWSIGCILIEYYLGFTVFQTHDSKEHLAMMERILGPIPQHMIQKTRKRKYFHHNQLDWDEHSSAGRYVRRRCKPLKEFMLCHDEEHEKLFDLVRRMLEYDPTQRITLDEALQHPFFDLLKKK

Structure (SMILES) | Activity [1] [%] | Activity [2] [%] | Activity [3] [%] | Activity [4] [%] | Activity [5] [%] | Activity [6] [%] | deltaH [7]
COc1cc2ncnc(N[C@H](C)c3cccc4ccccc34)c2cc1OC | 100 | 100 | 100 | 3.2 | 94 | 90 | -14.1 kcal/mol
CNCc1ccccc1-c1csc([C@@H](C)Nc2nc(C)nc3cc(OC)c(OC)cc23)c1 [BAY-293] |  |  |  |  |  |  | -16.1 kcal/mol and -17.9 kcal/mol
COc1cc2nc(C)nc(N[C@H](C)c3cccc(-c4cn[nH]c4)c3)c2cc1OC | 89 | 76 | 93 | 88 | 100 | 62 | 
